The source made the active and inactive calls. No cut-off for these calls is given here.
Columns and labels:
Candida parapsilosis [1] = assay: Increase in CGD gene ortholog accession number orf19.779 expression in Candida parapsilosis CLIB214 at 50 uM after 2 hrs by microarray based transcriptional profiling relative to control; assay type: functional
In short: (§1)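 Strain CLIB214 grown overnight in YPD at 30°C, diluted to A600 0.2 in fresh YPD at 30°C. After 4 h (A600 0.8), farnesol (40 mM methanol stock) added to 50 μM final, or an equal methanol volume as control; cells harvested 2 h later. RNA was accepted only with a 28S/18S ratio of 1.6–2.2. Cy3/Cy5-dCTP-labelled cDNA was made from 25 μg total RNA. Hybridisation was to duplicate-spotted 68-mer oligo arrays (3,849 genes) at 42°C for about 16 h. Six individual comparisons.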

Candida parapsilosis [2] = assay: Increase in CGD gene ortholog accession number orf19.7235 expression in Candida parapsilosis CLIB214 at 50 uM after 2 hrs by microarray based transcriptional profiling relative to control; assay type: functional; in short: as §1
Candida parapsilosis [3] = assay: Decrease in CGD gene ortholog accession number orf19.6744 expression in Candida parapsilosis CLIB214 at 50 uM after 2 hrs by microarray based transcriptional profiling relative to control; assay type: functional; in short: as §1
Candida parapsilosis [4] = assay: Increase in CGD gene ortholog accession number orf19.7097 expression in Candida parapsilosis CLIB214 at 50 uM after 2 hrs by microarray based transcriptional profiling relative to control; assay type: functional; in short: as §1
Candida parapsilosis [5] = assay: Antifungal activity against Candida parapsilosis CLIB214 assessed as reduction of biofilm formation at 100 uM added 4 hrs after […] growth by crystal violet assay; assay type: functional; parameters: scale not given: the % may be the effect or the level left
In short: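 Cells grown overnight in YNB, diluted to A600 1, and left to adhere 2 h at 37°C. Nonadherent cells washed off with PBS, then fresh YNB added and plates incubated 24 h at 37°C. Biofilms stained with 0.1% crystal violet for 15 min at 30°C, destained 4 h in 33% acetic acid, and read at A570.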

Candida parapsilosis [6] = assay: Antifungal activity against Candida parapsilosis CLIB214 assessed as growth inhibition at 100 uM added 4 hrs after […] growth; assay type: functional, organism-based
In short: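 C. parapsilosis CLIB214 grown overnight in YPD at 30°C, diluted to A600 0.2 in fresh YPD, grown 4 h (A600 0.8), then farnesol added at final 10, 20, 50 or 100 μM from a 40 mM methanol stock. Methanol-only controls. Growth followed by A600 or by cell counting with a particle counter.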

Candida parapsilosis [7] = assay: Cell cycle arrest in Candida parapsilosis CLIB214 assessed as accumulation at S phase at 50 uM added 4 hrs after […] growth; assay type: functional, organism-based
In short: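 YPD culture diluted to A600 0.2 at 30°C. Farnesol added to 50 μM after 4 h. Budding cells scored by microscopy: unbudded as G1, small budded as S, large budded as G2/M. Compared with methanol controls.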

Candida parapsilosis [8] = assay: Antifungal activity against Candida parapsilosis CLIB214 assessed as growth inhibition in presence of 10% fetal calf serum at 37 degC; assay type: functional, organism-based
In short: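 YPD cultures started at A600 0.2, supplemented with 10% (vol/vol) fetal calf serum, and grown at 30°C or 37°C. Farnesol added with the serum. Growth monitored by A600 or cell counting.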

Candida parapsilosis [9] = assay: Antifungal activity against Candida parapsilosis CLIB214 assessed as growth inhibition at 50 uM added after 8 hrs of bacterial growth measured after 4 hrs; assay type: functional; conditions: Lodderomyces parapsilosis
In short: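 Overnight YPD culture at 30°C diluted to A600 0.2 in YPD. Farnesol added to 50 μM final at 2, 4, 6 or 8 h of growth (A600 about 0.8 at 4 h, 2.3 at 6 h, 6 at 8 h). Growth compared with methanol controls by A600 or cell counts.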

Candida parapsilosis [10] = assay: Effect on membrane lipid localization in ERG9 gene expression in Candida parapsilosis CLIB214 assessed as growing bud tip staining at 50 uM after 1 hr by filipin staining; assay type: functional
In short: (§2)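 Cultures grown overnight in YPD at 30°C, diluted to A600 0.2, and given farnesol to 50 μM final (methanol for controls) after 4 h of growth. Cells collected 1 h later, PBS-washed, and stained 10 min at room temperature with 100 μg ml−1 filipin in water. Scored by fluorescence microscopy (excitation 360–370 nm, emission 420–460 nm) as bud-tip versus uniform sterol staining.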

Candida parapsilosis [11] = assay: Effect on membrane lipid localization in ERG9 gene expression in Candida parapsilosis CLIB214 assessed as uniform staining at 50 uM after 1 hr by filipin staining; assay type: functional; in short: as §2
Candida parapsilosis [12] = assay: Increase in GLN1 gene expression in Candida parapsilosis CLIB214 by RT-PCR; assay type: functional, organism-based
In short: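 Cultures in YPD at 30°C, diluted to A600 0.2; 50 μM farnesol (final) or methanol added at 4 h, RNA harvested 2 h later. RT-PCR: 95°C hot start 1 min 30 s, then 26 cycles (95°C 40 s, 55°C 2 min, 72°C 3 min), final 72°C 5 min; each gene signal normalized to ACT1.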

Candida parapsilosis [13] = assay: Increase in ERG7 gene expression in Candida parapsilosis CLIB214 at 50 uM after 2 hrs by microarray based transcriptional profiling relative to control; assay type: functional
In short: (§3)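 Strain grown overnight in YPD at 30°C, diluted to A600 0.2 in YPD at 30°C; farnesol (40 mM methanol stock) added at 4 h (A600 0.8), final 50 μM; methanol-only control. Cells collected 2 h later for RNA. Labelled cDNA from 25 μg total RNA (Cy3/Cy5-dCTP) hybridized to 68-mer oligo arrays at 42°C ~16 h; six individual comparisons analysed statistically.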

Candida parapsilosis [14] = assay: Increase in CGD gene ortholog accession number orf19.7270 expression in Candida parapsilosis CLIB214 at 50 uM after 2 hrs by microarray based transcriptional profiling relative to control; assay type: functional; in short: as §1
Candida parapsilosis [15] = assay: Increase in CGD gene ortholog accession number orf19.3501 expression in Candida parapsilosis CLIB214 at 50 uM after 2 hrs by microarray based transcriptional profiling relative to control; assay type: functional; in short: as §1
Candida parapsilosis [16] = assay: Decrease in CGD gene ortholog accession number orf19.2517 expression in Candida parapsilosis CLIB214 at 50 uM after 2 hrs by microarray based transcriptional profiling relative to control; assay type: functional
In short: (§4)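 Cells in YPD at 30°C treated with 50 μM farnesol at 4 h, with a methanol control. RNA harvested 2 h later and kept only if 28S/18S ratio was 1.6–2.2 with no degradation. 25 μg total RNA oligo-dT primed and labeled with Cy3/Cy5-dCTP. Labeled cDNA hybridized about 16 h at 42°C to duplicate-spotted 68-mer oligo arrays. Six individual comparisons analyzed statistically.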

Candida parapsilosis [17] = assay: Decrease in PGA55 gene expression in Candida parapsilosis CLIB214 at 50 uM after 2 hrs by microarray based transcriptional profiling relative to control; assay type: functional; in short: as §1
Candida parapsilosis [18] = assay: Decrease in CGD gene ortholog accession number orf19.3434 expression in Candida parapsilosis CLIB214 at 50 uM after 2 hrs by microarray based transcriptional profiling relative to control; assay type: functional; in short: as §4
Candida parapsilosis [19] = assay: Increase in CGD gene ortholog accession number orf19.966 expression in Candida parapsilosis CLIB214 at 50 uM after 2 hrs by microarray based transcriptional profiling relative to control; assay type: functional; in short: as §3
Candida parapsilosis [20] = assay: Increase in CGD gene ortholog accession number orf19.6117 expression in Candida parapsilosis CLIB214 at 50 uM after 2 hrs by microarray based transcriptional profiling relative to control; assay type: functional; in short: as §1

Structure (SMILES): CC(C)=CCC/C(C)=C/CC/C(C)=C/CO [FARNESOL]
- fold change (FC) (Candida parapsilosis [1]): 1.72
- fold change (FC) (Candida parapsilosis [2]): 1.56
- fold change (FC) (Candida parapsilosis [3]): 1.66
- fold change (FC) (Candida parapsilosis [4]): 1.86
- Activity (Candida parapsilosis [5]): 30%
- Activity (Candida parapsilosis [6]): Active
- Activity (Candida parapsilosis [7]): Active
- Activity (Candida parapsilosis [8]): inactive
- inhibition at 50 µM (Candida parapsilosis [9]): 16%
- Activity (Candida parapsilosis [10]): 18%
- Activity (Candida parapsilosis [11]): 82%
- Activity (Candida parapsilosis [12]): Active
- fold change (FC) (Candida parapsilosis [13]): 1.68
- fold change (FC) (Candida parapsilosis [14]): 1.67
- fold change (FC) (Candida parapsilosis [15]): 1.63
- fold change (FC) (Candida parapsilosis [16]): 1.69
- fold change (FC) (Candida parapsilosis [17]): 1.76
- fold change (FC) (Candida parapsilosis [18]): 1.8
- fold change (FC) (Candida parapsilosis [19]): 1.6
- fold change (FC) (Candida parapsilosis [20]): 1.6

From ChEMBL document CHEMBL1157379, “Transcriptional response of Candida parapsilosis following exposure to farnesol” (2007)
